Measurements published in ChEMBL document CHEMBL4402562, “Discovery of Novel Peptidomimetic Boronate ClpP Inhibitors with Noncanonical Enzyme Mechanism as Potent Virulence Blockers in Vitro and in Vivo” (J Med Chem, 2020).
Activity calls are given as the source filed them. The calls are words filed in the database; no cut-off is given here. Where a SMILES comes first, the peptide text is derived from it. The star is where a group is joined. Cbz = O=C(OCc1ccccc1)*; CH2Cl = ClC*

Legend:
[1] = biological target: ATP-dependent Clp protease proteolytic subunit (Escherichia coli (strain K12), UniProt P0A6G7); assay: Inhibition of Escherichia coli ClpP
ATP-dependent Clp protease proteolytic subunit (Escherichia coli (strain K12), UniProt P0A6G7), sequence (P0A6G7 whole entry): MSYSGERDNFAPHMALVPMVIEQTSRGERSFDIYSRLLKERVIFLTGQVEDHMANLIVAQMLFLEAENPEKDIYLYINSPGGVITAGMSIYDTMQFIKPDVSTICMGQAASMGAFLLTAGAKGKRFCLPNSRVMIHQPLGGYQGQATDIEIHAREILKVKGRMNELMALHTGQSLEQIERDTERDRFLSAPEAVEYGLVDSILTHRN

[2] = biological target: T1, ATP-dependent Clp protease proteolytic subunit (Staphylococcus aureus (strain NCTC 8325)) (UniProt Q2G036); assay: Binding affinity to N-terminal His6-sumo-tagged full length Staphylococcus aureus ClpP expressed in Escherichia coli […] assessed as melting temperature at 100 uM by differential scanning calorimetry analysis (reference value: 50.8 degC)
T1 sequence (whole entry): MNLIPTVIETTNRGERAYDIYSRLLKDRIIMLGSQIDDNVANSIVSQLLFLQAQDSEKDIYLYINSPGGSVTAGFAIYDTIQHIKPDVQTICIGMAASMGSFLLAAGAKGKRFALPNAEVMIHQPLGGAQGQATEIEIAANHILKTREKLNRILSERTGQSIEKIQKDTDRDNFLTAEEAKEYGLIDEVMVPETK
Method in brief: (§1)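 DSC: SaClpP at 0.5 mg/mL (25 μM) incubated at RT with 100 μM inhibitor in assay buffer. Scanned at 1 °C/min over 30–90 °C, with a buffer-buffer scan subtracted. Tm taken as the thermogram peak maximum. Run once, single sample.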

[3] = biological target: T2, ATP-dependent Clp protease proteolytic subunit (Staphylococcus aureus (strain NCTC 8325), UniProt Q2G036); assay: Binding affinity to N-terminal His6-sumo-tagged full length Staphylococcus aureus ClpP expressed in Escherichia coli […] assessed as shifting of melting peak of SaClpP by differential scanning calorimetry analysis
T2 sequence (Q2G036 whole entry): T1 sequence (whole entry)
Method in brief: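 DSC: 0.5 mg/mL (25 µM) SaClpP with 100 µM compound or two-fold dilution series, RT; scanned 30-90 °C at 1 °C/min, buffer-buffer scan subtracted; Tm from thermogram peak maximum; single run.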

[4] = biological target: T1, ATP-dependent Clp protease proteolytic subunit (Staphylococcus aureus (strain NCTC 8325)); assay: (§2) Inhibition of N-terminal His6-sumo-tagged full length Staphylococcus aureus ClpP expressed in Escherichia coli BL2 (DE3) at 3 uM pre-incubated for 10 mins before 200 uM to 1 mM Suc-LY-AMC addition and measured after 1 hr by fluorescence based assay relative to control
Method in brief: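 SaClpP (1 μM) in 100 mM Hepes pH 7.0, 100 mM NaCl preincubated 10 min at RT with 3 μM inhibitor. Suc-LY-AMC at 200 μM or 1 mM, fluorescence at 380/440 nm for 1 h at 37 °C. Slope relative to DMSO; three independent replicates.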

[5] = biological target: T2, ATP-dependent Clp protease proteolytic subunit; assay: Binding affinity to N-terminal His6-sumo-tagged full length Staphylococcus aureus ClpP expressed in Escherichia coli […] by ITC analysis
Method in brief: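 ITC at 500 rpm stirring after 150 s equilibration. A discarded 1 μL first injection, then 19 injections of 2 μL over 5 s each, 2–3 min apart, into 200 μL sample cell. Reference power 7 μcal/s, high gain, 5-s filter, baseline-corrected fit.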

[6] = biological target: T1, ATP-dependent Clp protease proteolytic subunit (Staphylococcus aureus (strain NCTC 8325)); assay: Binding affinity to N-terminal His6-sumo-tagged full length Staphylococcus aureus ClpP expressed in Escherichia coli […] assessed as change in melting temperature at 100 uM by differential scanning calorimetry analysis; method in brief: as §1
[7] = biological target: T1, ATP-dependent Clp protease proteolytic subunit (Staphylococcus aureus (strain NCTC 8325)); assay: as §2, with “[…] assessed as enzyme activity recovery level” for “(DE3)”, “20-fold molar excess” for “3 uM”, “before” for “before 200 uM to 1 mM”, “hr followed by dialysis up to 72 hrs” for “hr”; set-up: scale not given: the % may be the effect or the level left
Method in brief: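 ClpP (1 μM, 100 mM Hepes pH 7.0, 100 mM NaCl) incubated 1 h at RT with 20-fold molar excess inhibitor or DMSO. Dialyzed at 4 °C, buffer changed after 6 h and then every 24 h. Aliquots assayed for peptidase activity with Suc-LY-AMC. Thrice, single sample.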

Staphylococcus aureus = assay: Inhibition of Staphylococcus aureus ClpXP expressed in Escherichia coli […] at 1 to 100 uM using FITC-casein substrate in presence of ATP-regenerating system incubated for 50 mins by fluorescence based assay
Method in brief: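 3.6 μM SaClpP with 3 μM SaClpX in 25 mM Hepes pH 7.5, 20 mM MgCl2, 30 mM KCl, 0.03% Tween 20, 10% glycerol, 2 mM DTT. ATP regeneration: 4 mM ATP, 20 U/mL creatine kinase, 16 mM creatine phosphate. FITC-casein 0.048 mg/mL, 494/521 nm for 50 min; slope 300–1200 s vs DMSO. Thrice, triplicate wells.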

[8] = Inhibition of human ClpP (57 to 277 residues) expressed in Escherichia coli […] pre-incubated for 10 mins before Ac-WLA-AMC addition and measured after 1 hr by fluorescence based assay relative to control
Method in brief: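 hClpP (3.5 μM monomer) in 25 mM Tris-HCl pH 8.0, 100 mM KCl. Preincubated 10 min at RT with inhibitor, two-fold dilutions over 8 steps from 100 μM. Then 100 μM Ac-WLA-AMC, 380/440 nm for 1 h at 37 °C, slopes normalized to DMSO. Thrice, triplicate wells.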

[9] = Inhibition of Pseudomonas aeruginosa ClpP1 expressed in Escherichia coli […] pre-incubated for 10 mins before Suc-LY- AMC addition and measured after 1 hr by fluorescence based assay relative to control
Method in brief: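 PaClpP1 (0.5 μM monomer) in 25 mM Tris-Cl pH 7.5, 150 mM NaCl. Preincubated 10 min at RT with inhibitor, two-fold dilutions over 8 steps from 50 μM. Then 50 μM Suc-LY-AMC, 380/440 nm for 1 h at 37 °C, slopes normalized to DMSO. Thrice, triplicate wells.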

[10] = biological target: 20S proteasome (Homo sapiens) (UniProt P49721+P20618+P28074+P28062+P28065+P28072+P25786+P25787+P25788+P25789+P28066+P60900+O14818+Q8TAA3+P40306+A5LHX3+P49720+P28070+Q99436); assay: Inhibition of 20S proteasome (unknown origin) pre-incubated before Suc-LLVY-AM addition and measured after 1 hr by fluorescence based assay; assay type: protein-complex assay
[11] = Inhibition of AlgW (unknown origin) up to 100 uM pre-incubated for 10 mins before Abz-T-V-A-W-pNA addition and measured after 1 hr by fluorescence based assay
[12] = biological target: Coagulation factor X (Homo sapiens) (UniProt P00742); assay: Inhibition of human F10a up to 100 uM pre-incubated for 10 mins before Pefachrome Fxa addition and measured after […] based assay
Coagulation factor X (Homo sapiens), sequence (P00742 41-179 limits assumed): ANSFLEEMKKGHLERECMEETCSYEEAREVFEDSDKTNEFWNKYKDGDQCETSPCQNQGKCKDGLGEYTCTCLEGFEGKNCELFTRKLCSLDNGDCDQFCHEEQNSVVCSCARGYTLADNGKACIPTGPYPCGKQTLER
Coagulation factor X (Homo sapiens), sequence (P00742 235-488 limits assumed): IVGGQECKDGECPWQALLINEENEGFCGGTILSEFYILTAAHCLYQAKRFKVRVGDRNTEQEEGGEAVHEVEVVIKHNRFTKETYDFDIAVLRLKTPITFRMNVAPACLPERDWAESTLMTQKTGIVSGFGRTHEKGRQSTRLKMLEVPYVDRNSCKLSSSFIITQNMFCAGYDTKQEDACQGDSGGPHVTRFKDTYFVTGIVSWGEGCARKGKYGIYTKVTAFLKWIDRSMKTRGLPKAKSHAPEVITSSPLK

`CC(C)C[C@H](NC(=O)OCc1ccccc1)C(=O)N[C@@H](Cc1ccc(O)cc1)C(=O)CCl` (Cbz-Leu-Tyr-CH2Cl) gave an IC50 [1] of 14.4 µM.
In the case of `CC(C)C[C@H](NC(=O)CNC(=O)c1cc(Cl)ccc1Cl)B1OC(=O)CC(CC(=O)O)(C(=O)O)O1` (stereo partly drawn), the Tm [2] is reported as 66.5 °C, the EC50 [3] is reported as 19.9 µM and the inhibition [4] is reported as “Active”. For the same compound, the Kd [5] was 7.3 µM, the ΔTm [6] was 29.5 to 42.2 °C and the Activity [7] was 100%. For the same compound, the inhibition (Staphylococcus aureus) was “inactive”, the IC50 [8] was 3 to 25 µM and the IC50 [9] was 3 to 25 µM. For the same compound, the inhibition [10] was “Active”, the inhibition [11] was “inactive” and the inhibition [12] was “inactive”.
